High-throughput results: PubChem BioAssay, several laboratories
XBP1 UPR activ – activators of adaptive arm of unfolded protein response (XBP1); activation, % at 20 µM; 0.33% of 330,000 active; CHO-XBP1 luciferase reporter, IRE1-XBP1 UPR activation, luminescence; percent of tunicamycin response, DMSO as zero;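 active = versus positive control, 20 µM dose yields 30% or more activation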;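 also: 100% = tunicamycin at 10 µg/mL and 0% = DMSO only wells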
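Material: CHO-XBP1 cells stably carrying IRE1-XBP1-driven luciferase reporter | Medium: F12 with 10% serum | Compound dosing: 20 µM single concentration, DMSO 1% | Incubation: Overnight seeding at 37 °C, 6 h compound treatment at 37 °C | Detection: Steady-Glo luminescence read | Read-out basis: % activation of reporter signal versus tunicamycin and DMSO controls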
CHOP inh – blocks CHOP induction under ER stress | inhibition, % at 10 µM | CHO-K1 CHOP-promoter luciferase, tunicamycin-induced, 15-18 h | 3.8% of 220,000 active;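 active = compounds that reduced the stress-induced luciferase reporter signal by more than about 70% of percent inhibition, limit read from the data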;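 also: 0% = tunicamycin plus vehicle and 100% = wells without tunicamycin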
UPR CHOP act – apoptotic UPR (CHOP) activation; CHO-CHOP luciferase reporter, luminescence; percent of tunicamycin response over DMSO baseline; activation, % at 10 µM; 0.34% of 330,000 active;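 active = at 10 µM dose, activation of 40% or more, normalized to positive control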;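 also: 100% = tunicamycin at 10 µg/mL and 0% = DMSO alone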
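System: CHO-CHOP luciferase reporter cell line | Buffer or medium: F12 medium containing 10% fetal bovine serum | Doses: One dose, 10 µM in 0.5% DMSO | Times: 6 h compound exposure at 37 °C after overnight seeding | Signal: Luciferase luminescence | Read-out: % activation vs tunicamycin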
A1 inh – inhibitors of the anti-apoptotic protein A1, read as caspase activation | MEF A1-2A-BIM cells, Caspase-Glo 3/7 luminescence, 3 h; percent of clofoctol response, vehicle zero | caspase activation, % (no concentration beside the values) | 0.066% of 330,000 active;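 active = over half of replicate activation scores above 10%, or exactly half above 10 with the replicate mean above 10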
Starred values were filed as active, the others as inactive; . = not tested or not shown. The full list was thinned out, with hits kept by preference.

SMILES	XBP1 UPR activ	CHOP inh	UPR CHOP act	A1 inh
O=C(N/N=C/c1cc(Cl)cc([N+](=O)[O-])c1O)NC12CC3CC(CC(C3)C1)C2	0.2	80.5*	2.1	-0.5
CCOP(=O)(OCC)c1nc(/C=C/c2ccccc2)oc1NCc1ccc(OC)cc1	-0.8	76.5*	-1.1	-0.2
O=C(Nc1cccc(F)c1)C1CC(=O)N(c2ccc(Br)cc2)C1 (stereo not drawn)	-2.3	40.2	0.5	-1.5
Cc1cnc(NC(=O)Cc2ccccc2Cl)s1	-5.7	.	2.2	0.1
Cc1nc(N2CCOCC2)nc(OC(C)C)c1[N+](=O)[O-]	1.4	83.8*	-0.7	-0.3
Cc1ccc(OCC(=O)O/N=C(\N)Cc2ccc(Cl)cc2)cc1	2.2	76.9*	-0.8	-0.3
CCOc1ccc(-n2c(SC(C)C)nc3c(c2=O)SCC3)cc1	1.7	78.2*	-1.8	-0.5
COCCNC(=O)c1cccc(Nc2nc(-c3ccccc3)c3cc(Cl)ccc3n2)c1	11.7	81.7*	1.0	0.5
O=C(CSc1nnc(Cc2csc(Nc3cccc(Cl)c3)n2)o1)N1CCc2ccccc21	-1.2	89.4*	-2.4	0.3
Cc1ccc(NC(=O)c2cc(C)n(-c3ccccc3)c2C)cc1	-5.3	72.0*	-7.5	-0.3
COc1ccc(CCN(C)C(=O)c2ccc3c(=O)n4c(nc3c2)CCCCC4)cc1OC	-0.3	.	-0.4	-0.3
CCCC(=O)Nc1cc(C(F)(F)F)ccc1N1CCOCC1	0.0	9.7	0.3	0.6
COc1cc(C)ccc1OCCOc1ccccc1Cl	1.8	76.1*	6.6	0.4
Cc1ccc(C(=O)NCC(=O)OCC(=O)c2cc(C)n(Cc3ccco3)c2C)cc1	-0.3	14.7	6.6	-0.2
CCCOc1ccc(CNC(=S)NCc2ccc(OC(C)C)cc2)cc1	-3.8	82.1*	-2.2	-0.5
O=C(O)C1C(c2ccccc2)C(C(=O)Oc2ccc(O)cc2)C1c1ccccc1 (stereo not drawn)	-3.0	4.0	-1.0	0.4
O=[N+]([O-])c1ccc(N/N=C/c2cccc(O)c2)cc1	5.2	.	5.6	-1.4
COc1ccc(-c2nc(C#N)c(NCCc3ccccc3)o2)cc1	1.9	89.6*	3.3	-0.4
C=CCNC(=O)c1onc(CSc2ccc(OC)cc2)c1C(=O)O	.	20.4	.	-0.3
C/C(=N\NC(=O)CC1N=C(Cc2ccccc2)NNC1=O)c1ccccc1 (stereo not drawn)	0.9	36.0	0.1	0.1
Cc1ccc(S(=O)(=O)N2CCOCC2)cc1C(=O)Nc1cc(Cl)ccc1N1CCOCC1	-2.2	.	0.9	.
Cc1ccc(-n2c(SCC(=O)NCCN3C(=O)CSC3=O)nnc2-c2ccccc2)cc1C	1.9	-2.0	0.7	0.6
COc1cc(N/N=C(\C)c2ccc(N)cc2)nc(-c2ccccc2)n1	-2.0	80.5*	2.2	1.6
Cc1ccc(S(=O)(=O)N2CCOCC2)cc1NC(=O)c1cc(-c2ccccn2)nc2ccccc12	-1.2	9.0	0.3	0.1
Cc1c(Br)c([N+](=O)[O-])nn1CC(=O)c1ccccc1	-0.4	24.4	-0.5	0.9
SMILES	XBP1 UPR activ	CHOP inh	UPR CHOP act	A1 inh
CC(C)CC(=O)NC(c1ccccc1)c1c(O)ccc2ccccc12 (stereo not drawn)	-5.5	.	0.8	-1.0
CC(C)(C)c1ccc(/C=N/Nc2ccc(C(=O)O)cc2)cc1	-4.5	83.5*	-8.7	-8.2
Cc1cc(C)c2nc(N3CCN(C(=O)c4ccco4)CC3)sc2c1	1.6	.	2.4	0.2
COc1ccccc1Cc1nc(-c2cccnc2)no1	6.0	-11.9	1.8	1.5
COc1cc(-c2nnc(COc3ccc(Cl)cc3C)o2)cc(OC)c1OC	-2.8	71.6*	-3.9	0.8
CC(C)(C)C1CCC(OC(=O)c2ccncc2)CC1 (stereo not drawn)	-1.7	74.3*	1.7	-0.6
COc1cc(C(=O)NCCN2CCCC2)cc(OC)c1OC	-3.5	30.8	-2.7	1.7
COc1ccc2oc(C(=O)OC/C(O)=C(\C#N)c3nc4ccccc4[nH]3)c(C)c2c1	-0.3	95.2*	-1.5	0.5
COc1ccc(-c2nc(-c3ccc(Br)o3)no2)cc1OC	9.3	44.7	7.9	-0.7
CC(C)OC(=O)c1sc2nc(-c3ccccc3)ccc2c1N	-1.2	82.9*	-1.4	-6.4
COC(=O)C1CCN(C(=O)C2CCN(C(=O)[C@H](C)NS(=O)(=O)c3ccc(C)cc3)CC2)CC1	-2.6	.	-0.8	0.2
O=C(O)c1cc(N/N=C/c2ccc3c(c2)OCO3)ccc1Cl	-4.3	1.5	-3.9	-6.8
O=C(COc1ccc(Cl)cc1)Nc1ccc(N2CCN(C(=O)c3ccco3)CC2)cc1	-5.8	73.6*	3.0	-0.5
CCOc1cccc(-c2cc(-c3n[nH]c(=S)n3CC)c3ccccc3n2)c1	3.9	87.1*	2.4	0.0
S=C(NCCCc1ccccc1)Nc1ccc(Cl)cc1	1.9	76.7*	1.3	-0.5
CCc1nc(N2CCCC(C)C2)c2oc3ccccc3c2n1 (stereo not drawn)	-0.1	71.8*	-2.0	-1.6
COc1ccc(/C=C2\SC(=O)N(CC(=O)NNC(=O)c3ccccc3O)C2=O)cc1OC	-2.8	24.7	-2.3	0.2
COc1ccc(OCC(=O)O/N=C(\N)Cc2ccc(Cl)cc2Cl)cc1	-1.7	80.5*	-0.5	0.2
Cc1ccc(NNC(=O)C(O)(c2cccc(C(F)(F)F)c2)c2cccc(C(F)(F)F)c2)cc1	-1.4	106.9*	-0.3	0.5
CCOC(=O)C1=C(CC)OC(N)=C(C#N)C1c1cc(OC)ccc1OC (stereo not drawn)	0.2	5.1	-1.9	0.5
Cc1cccc(NC(=O)COc2ccc(-c3nn(C)c(=O)c4ccccc34)cc2)c1	1.1	.	0.4	-0.8
Cc1cccc(NS(=O)(=O)c2cc(NC(=O)CC(=O)c3ccc([N+](=O)[O-])cc3)ccc2C)c1	.	93.0*	.	.
CC1CC(=O)Nc2ccccc2N1C(=O)CN1C(=O)C(=O)N(C)C1=O (stereo not drawn)	-1.5	.	-1.0	1.0
COc1ccc(-c2cnnc(N/N=C/c3ccc(O)cc3)n2)cc1	9.9	81.4*	4.8	-0.2
NS(=O)(=O)c1ccc(NC(=S)N2CCN(Cc3ccc(Cl)c(Cl)c3)CC2)cc1	-2.7	31.8	-1.3	-0.4
C=CCSc1nc(C)c2cc(C)cc(C)c2n1	1.3	95.9*	1.1	-1.5
CCOC(=O)C1CCN(c2nc(C)nc3c2oc2ccccc23)CC1	-1.1	74.7*	-0.9	0.8
Cc1cccc(-c2nn(-c3ccccc3)cc2C(=O)N(C)CC(=O)Nc2ccc(N3CCOCC3)cc2)c1	1.1	.	3.3	0.4
COc1ccc(S(=O)(=O)Cc2ccc(C(=O)N3CCN(c4cccc(C)c4C)CC3)o2)cc1	-4.8	71.1*	-1.5	0.0
